Experimental data taken from the RNAGym collection of RNA variant scans (doi:10.1126/science.aae0568).
This sample holds only a part of the variants without activity.

B1: tRNA (parent)
chain: GUUCCGUUGGCGUAAUGGUAACGCGUCUCCCUCCUAAGGAGAAGACUGCGGGUUCGAGUCCCGUACGGAACG

Variants of: B1
Experiment: yeast fitness relative to wild type (ratio to wild type); higher = fitter; tRNA-Arg(CCU), competitive growth, 37 C, YPD
Procedure, shortened: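 Amplicons of the tRNA-Arg(CCU) gene were sequenced, 100-nucleotide paired-end, from the start population and from each end population of a pooled yeast competition. The competition, in six parallel replicates, lasted 24 hours in YPD at 37°C. Fitness relative to wild type was calculated from changes in genotype frequencies. Genotypes had to have ≥ 100 starting reads, and estimates < 0.5 were set to 0.5.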

**Q.** For GUUCCGUUGGCGUCAUGGUAAGGCGUCUCCCUCCUAAGGAGAAGACUGCGGGUUCGAGUCCCCUACGGAACG, which yeast fitness is on record?
**A.** ≤ 0.5

**Q.** With GUUCCGUUGGCGUCAUGGUAAUGCGUCUCCCUCCUAAGGAAAAGACUGCGGGUUCGAGUCUCGUAUGGAACG as the variant, how does the yeast fitness read?
**A.** ≤ 0.5

**Q.** For GUUCCGUUGGCGUCAUGGUAACGCGUCUUCCUCCUAAGCAGAAGACUGCGGGUCCGAGUCCCGUACGGAACG, which yeast fitness is on record?
**A.** 0.678

**Q.** With GUUCCGUUGGCGUCAUGGUAACGUGUCUCCCUCCUAAGGAGAAGUCUGCGCGUUCGAGUCCCGUACGGAACG as the variant, how does the yeast fitness read?
**A.** ≤ 0.5

**Q.** Which yeast fitness does the source give for GUUCCGUUGGCGUCAUGGUAACGCGUGUCCCUCCUAAGGAGAAGAGUGCGGGUUCGAGUCCCGUGCGGAACG here?
**A.** 0.576

**Q.** For GUUCCGUUGGCGUCAUGGUAACGCGUCUCCCUCCUAAGGAGAAGGCUGUGGGUUCGAGUCCCGUACGGAACG, which yeast fitness is on record?
**A.** 0.549

**Q.** Which yeast fitness does the source give for GUUCCGUUGGCGUCAUGGUAAAGCGUCUCCCUCCUAAGGAGAAGACUGCGGGUUCGAGGCCGGUACGGAACG here?
**A.** ≤ 0.5

**Q.** For GUUCCGUUGGCGUCAUGGUAACGCGUCUACCUCCUAAGGAGAAGACUACAGGUUCGAGUCCCGUACGGAACG, which yeast fitness is on record?
**A.** ≤ 0.5

**Q.** For GUUCCGUUGGCGUCAUGGUAAUGCGUCUCCCUCCUAAGGAGAAGACUGCGGGUUCGAGUCCCGCACGGAGCG, which yeast fitness is on record?
**A.** ≤ 0.5

**Q.** For GUUCCGUUGGCGUCAUGGUAACGAGUCUCCCUCCUAAGGAGAAGACUGCGGAAUCGAGUCCCGUACGGAACG, which yeast fitness is on record?
**A.** ≤ 0.5

**Q.** With GUUCCGUUGGCGUCAUGGUAAGGCGUCUCCCUCCUAAGGAGAAGACUGCGGCUUCGAGUCCCGUACGGAACG as the variant, how does the yeast fitness read?
**A.** ≤ 0.5

**Q.** For GUUCCGUUGGCGUCAUGGUAACGUGUCUCCCUCCUGAGGAGAAGACUGCGGGUUCGAGUCCCGUACGCAACG, which yeast fitness is on record?
**A.** ≤ 0.5

**Q.** With GUUCCGUUGGCGUCAUGGUAAGGCAUCUCCUUCCUAAGGAGAAGACUGCGGGUUCGAAUCCCGUACGGAACG as the variant, how does the yeast fitness read?
**A.** ≤ 0.5

**Q.** Which yeast fitness does the source give for GUUCCGUUGGCGUCAUGGUAACGCGUCUCACUGCUAAGGAGAAGAUUGCGGGUUCGAGUCCCGUACGGAACG here?
**A.** ≤ 0.5

**Q.** With GUUCCGUUGGCGUCAUGGUAACGCGUUUCCCUCCUAAGGAGACGACUGCGGGUUCGAGUCCCGUACGGAACG as the variant, how does the yeast fitness read?
**A.** ≤ 0.5

**Q.** Which yeast fitness does the source give for GUUCCGUUGGCGUCAUGGUAACGCGUUUCCCUCCUAAGGAGAUGACUGCGGGUUCGAGUCCCGUACGGAACG here?
**A.** ≤ 0.5

**Q.** With GUUCCGUUGGCGUCAUGGUAACGCGUCUCACUCCUGAGGAGAAGACUGCGGGUUCGAGUCCUAUACGGAACG as the variant, how does the yeast fitness read?
**A.** ≤ 0.5

**Q.** Which yeast fitness does the source give for GUUCCGUUGGCGUCAUGGUAACGCGUGUCCCUCCUAAGGAGAAGACUGCGGGUUCGAGUCUCGUACGGAGCG here?
**A.** 0.538

**Q.** Which yeast fitness does the source give for GUUCCGUUGGCGUCAUGGUAACGCGUAUCCCUCCUAGGGAGAAGACUGCGCGUUCGAGUCCCGUACGGAACG here?
**A.** 0.615

**Q.** For GUUCCGUUGGCGUCAUGGUAACGCGUCUCCCUCCUAAGGAGAAGACUGCGGGUUCGUGUCCUGUACAGAACG, which yeast fitness is on record?
**A.** 0.508

**Q.** Which yeast fitness does the source give for GUUCCGUUGGCGUCAUGGUAACGCGUCUCCCUCCUAAGGAGAAGACUGCGGGUUCGAGUCCCGUGCGGAACG here?
**A.** 0.776

**Q.** With GUUCCGUUGGCGUCAUGGUAAAGCGUCUCCCUCCUAAGGAGAAGAAUGCGGGUUCGAGUCCCGUAUGGAACG as the variant, how does the yeast fitness read?
**A.** ≤ 0.5

**Q.** With GUUCCGUUGGCGUCAUGGUAACGCGUCUGACUCCUAAGGAGAAGACUGCGGGUUCGAGUCCAGUACGGCACG as the variant, how does the yeast fitness read?
**A.** ≤ 0.5

**Q.** For GUUCCGUUGGCGUCAUGGUAACGCGUGUCCCUCCUAAGGUGAAGACUGCGGGUUCGAGUCCCGUACGGAUCG, which yeast fitness is on record?
**A.** ≤ 0.5

**Q.** With GUUCCGUUGGCGUCAUGGUAAUGCGUCUCCCUCUUAAGGAGAAGACUGCGGGUUCGAGUCCCGUACGGAACG as the variant, how does the yeast fitness read?
**A.** 0.79

**Q.** With GUUCCGUUGGCGUCAUGGUAACGCGUGUCCCUCCUAAGGAGAAGAGUGCGGGUUCGCGUCCCGUACGGACCG as the variant, how does the yeast fitness read?
**A.** ≤ 0.5

**Q.** For GUUCCGUUGGCGUCAUGGUAACGCGUUUCCUUACUAAGGAGAAGACUGCGGGUUUGAGUCCCGUACGGAACG, which yeast fitness is on record?
**A.** ≤ 0.5

**Q.** Which yeast fitness does the source give for GUUCCGUUGGCGUCAUGGUAACGCGUAACCCUCCUAAGGAGAAGGCUGCGGGUUCGAGUCCCGUACGGAACG here?
**A.** ≤ 0.5

**Q.** For GUUCCGUUGGCGUCAUGGUAACGUGUCUCCCUCCUAAGGUGAAAACUGCGGGUUCGAGUCCCGUACGGAGCG, which yeast fitness is on record?
**A.** ≤ 0.5

**Q.** For GUUCCGUUGGCGUCAUGGUAACGUGUCUCCCUCCCAAGGAGAAGACUGCGGGUUCGAGUCCCGUACGGAACG, which yeast fitness is on record?
**A.** ≤ 0.5

**Q.** With GUUCCGUUGGCGUCAUGGUAACGCGUGUCCCUACUAAGGAGAAGUCUGCGGGUUCGAGUCCCGUACUGAACG as the variant, how does the yeast fitness read?
**A.** ≤ 0.5

**Q.** For GUUCCGUUGGCGUCAUGGUAACGCGUCUCCCUCCUAAGGAGAAGUCUGCGGGUUCGAGUCCAGUACGGAACG, which yeast fitness is on record?
**A.** ≤ 0.5

**Q.** Which yeast fitness does the source give for GUUCCGUUGGCGUCAUGGUAAGGCCUCUCCCUCCUAAGGAGGAAACUGCGGGUUCGAGUCGCGUACGGAACG here?
**A.** ≤ 0.5

**Q.** With GUUCCGUUGGCGUCAUGGUAACGCGUCUCCCUCCUAAGGAGAAGACUGCGGGUUCGCGUCCCGUACGCAACG as the variant, how does the yeast fitness read?
**A.** ≤ 0.5

**Q.** With GUUCCGUUGGCGUCAUGGUAACGCGUCUCCCUCCUAAGGAGAAGACUGCGGGUUCGGGUCCCGUACGGAACG as the variant, how does the yeast fitness read?
**A.** 0.748

**Q.** Which yeast fitness does the source give for GUUCCGUUGGCGUCAUGGUAACGCGUCUCCCUCCUAAGGAGAAGACUGCGGGUUCGUGUCCCGUACGGAACG here?
**A.** 0.52

**Q.** Which yeast fitness does the source give for GUUCCGUUGGCGUCAUGGUAACGCGUCUCCCUCCUAAGGAGAAGGCUGCGGGUUCGAGUCCCGUACGCAACG here?
**A.** ≤ 0.5

**Q.** With GUUCCGUUGGCGUCAUGGUAACGCGUCUCCCUCCUAAGGAGAAGUCUACGGGUUCGAGUCCCGUACGGAACG as the variant, how does the yeast fitness read?
**A.** ≤ 0.5
